Reference: ChEMBL document CHEMBL4346684, “Synthesis and structure-bactericidal activity relationships of non-ketolides: 9-Oxime clarithromycin 11,12-cyclic carbonate featured with three-to eight-atom-length spacers at 3-OH” (Eur J Med Chem, 2019)
In brackets after ≈: the same amount, converted by molar mass.

What was measured:
Format in all cases: functional
Streptococcus pneumoniae [1] = experiment: Antimicrobial activity against erythromycin-susceptible Streptococcus pneumoniae ATCC 49619 incubated in CAMHB medium for 20 to 24 hrs by two-fold microbroth dilution method
Streptococcus pneumoniae [2] = experiment: Antimicrobial activity against mef-encoded erythromycin resistant Streptococcus pneumoniae PU09 incubated in CAMHB medium for 20 to 24 hrs by two-fold microbroth dilution method
Streptococcus pneumoniae [3] = experiment: Bactericidal activity against erythromycin-susceptible Streptococcus pneumoniae ATCC 49619 assessed as reduction in colony formation incubated in CAMHB medium for 20 to 24 hrs followed by 24 hrs subculturing in the medium without test compound
Streptococcus pneumoniae [4] = experiment: Ratio of MBC to MIC for erythromycin-susceptible Streptococcus pneumoniae ATCC 49619
Streptococcus pneumoniae [5] = experiment: Bactericidal activity against mef-encoded erythromycin resistant Streptococcus pneumoniae PU09 assessed as reduction in colony formation incubated in CAMHB medium for 20 to 24 hrs followed by 24 hrs subculturing in the medium without test compound
Streptococcus pneumoniae [6] = experiment: Ratio of MBC to MIC for mef-encoded erythromycin resistant Streptococcus pneumoniae PU09
Streptococcus pyogenes [7] = experiment: Antimicrobial activity against inducibly erythromycin resistant Streptococcus pyogenes 01-968 expressing i-ermA incubated in CAMHB medium for 20 to 24 hrs by two-fold microbroth dilution method
Streptococcus pyogenes [8] = experiment: Bactericidal activity against inducibly erythromycin resistant Streptococcus pyogenes 01-968 expressing i-ermA assessed as reduction in colony formation incubated in CAMHB medium for 20 to 24 hrs followed by 24 hrs subculturing in the medium without test compound
Streptococcus pyogenes [9] = experiment: Ratio of MBC to MIC for inducibly erythromycin resistant Streptococcus pyogenes 01-968 expressing i-ermA
Staphylococcus aureus [10] = experiment: Antimicrobial activity against constitutively erythromycin resistant and methicillin resistant Staphylococcus aureus PU20 expressing c-ermC incubated in CAMHB medium for 20 hrs by two-fold microbroth dilution method; details: PU20, 20 h
Summary of the method: (§1)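 Purified fresh Staphylococcus isolate at about 5×10^5 CFU/ml final in CAMHB, 35 °C for 20 h. Each run included ATCC strains and reference antibiotics as QC, plus an antibiotic-free growth control.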

Staphylococcus aureus [11] = experiment: Bactericidal activity against constitutively erythromycin resistant and methicillin-resistant Staphylococcus aureus PU20 expressing c-ermC assessed as reduction in colony formation incubated in CAMHB medium for 20 hrs followed by 24 hrs subculturing in the medium without test compound
Staphylococcus aureus [12] = experiment: Antimicrobial activity against inducibly erythromycin-resistant and methicillin resistant Staphylococcus aureus PU32 expressing i-ermA incubated in CAMHB medium for 20 hrs by two-fold microbroth dilution method; details: PU32, 20 h; summary of the method: as §1
Staphylococcus aureus [13] = experiment: Bactericidal activity against inducibly erythromycin-resistant and methicillin resistant Staphylococcus aureus PU32 expressing i-ermA assessed as reduction in colony formation incubated in CAMHB medium for 20 hrs followed by 24 hrs subculturing in the medium without test compound
Staphylococcus aureus [14] = experiment: Ratio of MBC to MIC for inducibly erythromycin-resistant and methicillin resistant Staphylococcus aureus PU32 expressing i-ermA
Haemophilus influenzae [15] = experiment: Antimicrobial activity against azithromycin-susceptible Haemophilus influenzae ATCC 49247 incubated in HTM broth medium for 20 to 24 hrs by two-fold microbroth dilution method
Haemophilus influenzae [16] = experiment: Bactericidal activity against azithromycin-susceptible Haemophilus influenzae ATCC 49247 assessed as reduction in colony formation incubated in HTM broth medium for 20 to 24 hrs followed by 24 hrs subculturing in the medium without test compound
Haemophilus influenzae [17] = experiment: Ratio of MBC to MIC for azithromycin-susceptible Haemophilus influenzae ATCC 49247
Moraxella catarrhalis [18] = experiment: Antimicrobial activity against erythromycin-susceptible Moraxella catarrhalis 13L332 incubated in CAMHB medium for 20 hrs by two-fold microbroth dilution method; details: 13L332, 20 h
Summary of the method: (§2)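 Clinical isolates and ATCC strains, purified by plate activation and used fresh; inoculum about 5×10^5 CFU/ml final. Grown in CAMHB at 35 °C for 20 h.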

Moraxella catarrhalis [19] = experiment: Bactericidal activity against erythromycin-susceptible Moraxella catarrhalis 13L332 assessed as reduction in colony formation incubated in CAMHB medium for 20 hrs followed by 24 hrs subculturing in the medium without test compound
Moraxella catarrhalis [20] = experiment: Ratio of MBC to MIC for erythromycin-susceptible Moraxella catarrhalis 13L332
Streptococcus pneumoniae [21] = experiment: Antimicrobial activity against constitutively erythromycin resistant Streptococcus pneumoniae PU27 expressing c-erm incubated in CAMHB medium for 20 to 24 hrs by two-fold microbroth dilution method
Summary of the method: (§3)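 Purified fresh Streptococcus isolate at about 5×10^5 CFU/ml final in CAMHB with 5% horse serum, 35 °C for 20–24 h. […] Each run included ATCC strains and reference antibiotics as QC, plus an antibiotic-free growth control.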

Streptococcus pyogenes [22] = experiment: Antimicrobial activity against constitutively erythromycin resistant Streptococcus pyogenes A2 expressing c-erm incubated in CAMHB medium for 20 to 24 hrs by two-fold microbroth dilution method; summary of the method: as §3
Streptococcus pyogenes [23] = experiment: Antimicrobial activity against erythromycin-susceptible Streptococcus pyogenes A3 incubated in CAMHB medium for 20 to 24 hrs by two-fold microbroth dilution method
Staphylococcus aureus [24] = experiment: Antimicrobial activity against erythromycin-susceptible Staphylococcus aureus ATCC 29213 incubated in CAMHB medium for 20 hrs by two-fold microbroth dilution method; details: ATCC 29213, 20 h; summary of the method: as §2
Staphylococcus aureus [25] = experiment: Antimicrobial activity against inducibly erythromycin-resistant Staphylococcus aureus PU32 expressing i-ermA incubated in CAMHB medium for 20 hrs by two-fold microbroth dilution method; details: PU32, 20 h
Summary of the method: (§4)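 Purified fresh Staphylococcus isolate at about 5×10^5 CFU/ml final in CAMHB, 35 °C for 20 h. […] Each run included ATCC strains and reference antibiotics as QC, plus an antibiotic-free growth control.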

Staphylococcus aureus [26] = experiment: Antimicrobial activity against constitutively erythromycin resistant Staphylococcus aureus PU20 expressing c-ermC incubated in CAMHB medium for 20 hrs by two-fold microbroth dilution method; details: PU20, 20 h; summary of the method: as §4
Staphylococcus aureus [27] = experiment: Antimicrobial activity against inducibly erythromycin resistant Staphylococcus aureus PU64 expressing i-ermA incubated in CAMHB medium for 20 hrs by two-fold microbroth dilution method; details: PU64, 20 h; summary of the method: as §4
[28] = system: Staphylococcus epidermidis; experiment: Antimicrobial activity against Staphylococcus epidermidis E1 incubated in CAMHB medium for 20 hrs by two-fold microbroth dilution method; details: E1, 20 h; summary of the method: as §2

Compound `CC[C@H]1OC(=O)[C@H](C)[C@@H](OC(=O)CCNCC#Cc2cccnc2)[C@H](C)[C@@H](O[C@@H]2O[C@H](C)C[C@H](N(C)C)[C@H]2O)[C@](C)(OC)C[C@@H](C)/C(=N\OC)[C@H](C)[C@H]2OC(=O)O[C@@]21C` has an MIC (Streptococcus pneumoniae [1]) of 1 µg/mL (≈ 1.2 µM), an MIC (Streptococcus pneumoniae [2]) of 8 µg/mL (≈ 9.63 µM) and an MBC (Streptococcus pneumoniae [3]) of 4 µg/mL (≈ 4.81 µM). It also gave a Ratio (Streptococcus pneumoniae [4]) of 4, an MBC (Streptococcus pneumoniae [5]) of 16 µg/mL (≈ 19.3 µM) and a Ratio (Streptococcus pneumoniae [6]) of 2. The MIC (Streptococcus pyogenes [7]) was 8 µg/mL (≈ 9.63 µM), the MBC (Streptococcus pyogenes [8]) was > 64 µg/mL and the Ratio (Streptococcus pyogenes [9]) was >8. For the same compound, the MIC (Staphylococcus aureus [10]) was 256 µg/mL (≈ 308 µM), the MBC (Staphylococcus aureus [11]) was > 256 µg/mL and the MIC (Staphylococcus aureus [12]) was 64 µg/mL (≈ 77 µM). The MBC (Staphylococcus aureus [13]) was > 256 µg/mL, the Ratio (Staphylococcus aureus [14]) was >4 and the MIC (Haemophilus influenzae [15]) was 256 µg/mL (≈ 308 µM). The MBC (Haemophilus influenzae [16]) was 256 µg/mL (≈ 308 µM) and the Ratio (Haemophilus influenzae [17]) was 1.

With `CC[C@H]1OC(=O)[C@H](C)[C@@H](OC(=O)NCCCc2ccc3c(c2)c(=O)c(C(=O)O)cn3C2CC2)[C@H](C)[C@@H](O[C@@H]2O[C@H](C)C[C@H](N(C)C)[C@H]2O)[C@](C)(OC)C[C@@H](C)/C(=N\OC)[C@H](C)[C@H]2OC(=O)O[C@@]21C` the MIC (Streptococcus pneumoniae [1]) was 1 µg/mL (≈ 1.04 µM), the MIC (Streptococcus pneumoniae [2]) was 2 µg/mL (≈ 2.09 µM) and the MBC (Streptococcus pneumoniae [3]) was 2 µg/mL (≈ 2.09 µM). The Ratio (Streptococcus pneumoniae [4]) was 2, the MBC (Streptococcus pneumoniae [5]) was 8 µg/mL (≈ 8.36 µM) and the Ratio (Streptococcus pneumoniae [6]) was 4. For the same compound, the MIC (Streptococcus pyogenes [7]) was 4 µg/mL (≈ 4.18 µM), the MBC (Streptococcus pyogenes [8]) was 8 µg/mL (≈ 8.36 µM) and the Ratio (Streptococcus pyogenes [9]) was 2. For the same compound, the MIC (Staphylococcus aureus [10]) was 256 µg/mL (≈ 267 µM), the MBC (Staphylococcus aureus [11]) was > 256 µg/mL and the MIC (Staphylococcus aureus [12]) was 32 µg/mL (≈ 33.4 µM). For the same compound, the MBC (Staphylococcus aureus [13]) was > 256 µg/mL, the Ratio (Staphylococcus aureus [14]) was >8 and the MIC (Haemophilus influenzae [15]) was 256 µg/mL (≈ 267 µM). For the same compound, the MBC (Haemophilus influenzae [16]) was 256 µg/mL (≈ 267 µM) and the Ratio (Haemophilus influenzae [17]) was 1.

For `C#CCNCCC(=O)O[C@H]1[C@H](C)[C@@H](O[C@@H]2O[C@H](C)C[C@H](N(C)C)[C@H]2O)[C@](C)(OC)C[C@@H](C)/C(=N\OC)[C@H](C)[C@H]2OC(=O)O[C@]2(C)[C@@H](CC)OC(=O)[C@@H]1C`, the MIC (Streptococcus pneumoniae [1]) was 0.13 µg/mL (≈ 0.172 µM), the MIC (Streptococcus pneumoniae [2]) was 2 µg/mL (≈ 2.65 µM) and the MBC (Streptococcus pneumoniae [3]) was 1 µg/mL (≈ 1.33 µM). It also gave a Ratio (Streptococcus pneumoniae [4]) of 8, an MBC (Streptococcus pneumoniae [5]) of 4 µg/mL (≈ 5.31 µM) and a Ratio (Streptococcus pneumoniae [6]) of 2. For the same compound, the MIC (Streptococcus pyogenes [7]) was 0.5 µg/mL (≈ 0.663 µM), the MBC (Streptococcus pyogenes [8]) was > 4 µg/mL and the Ratio (Streptococcus pyogenes [9]) was >8. For the same compound, the MIC (Staphylococcus aureus [10]) was 256 µg/mL (≈ 340 µM), the MBC (Staphylococcus aureus [11]) was > 256 µg/mL and the MIC (Staphylococcus aureus [12]) was 16 µg/mL (≈ 21.2 µM). The MBC (Staphylococcus aureus [13]) was > 128 µg/mL, the Ratio (Staphylococcus aureus [14]) was >8 and the MIC (Haemophilus influenzae [15]) was 128 µg/mL (≈ 170 µM). For the same compound, the MBC (Haemophilus influenzae [16]) was 128 µg/mL (≈ 170 µM) and the Ratio (Haemophilus influenzae [17]) was 1.

`CC[C@H]1OC(=O)[C@H](C)[C@@H](OCC#Cc2cncc(NC(=O)c3ccccn3)c2)[C@H](C)[C@@H](O[C@@H]2O[C@H](C)C[C@H](N(C)C)[C@H]2O)[C@](C)(OC)C[C@@H](C)/C(=N\OC)[C@H](C)[C@H]2OC(=O)O[C@@]21C` gave an MIC (Streptococcus pneumoniae [1]) of 4 µg/mL (≈ 4.55 µM), an MIC (Streptococcus pneumoniae [2]) of 4 µg/mL (≈ 4.55 µM) and an MBC (Streptococcus pneumoniae [3]) of 16 µg/mL (≈ 18.2 µM). For the same compound, the Ratio (Streptococcus pneumoniae [4]) was 4, the MBC (Streptococcus pneumoniae [5]) was 16 µg/mL (≈ 18.2 µM) and the MIC (Streptococcus pyogenes [7]) was 16 µg/mL (≈ 18.2 µM). The MBC (Streptococcus pyogenes [8]) was 32 µg/mL (≈ 36.4 µM), the Ratio (Streptococcus pyogenes [9]) was 2 and the MIC (Staphylococcus aureus [10]) was 256 µg/mL (≈ 291 µM). The MBC (Staphylococcus aureus [11]) was > 256 µg/mL, the MIC (Staphylococcus aureus [12]) was > 256 µg/mL and the MBC (Staphylococcus aureus [13]) was > 256 µg/mL. It also gave an MIC (Moraxella catarrhalis [18]) of 8 µg/mL (≈ 9.09 µM), an MBC (Moraxella catarrhalis [19]) of 16 µg/mL (≈ 18.2 µM) and a Ratio (Moraxella catarrhalis [20]) of 2.

`CC[C@H]1OC(=O)[C@H](C)[C@@H](O[C@H]2C[C@@](C)(OC)[C@@H](O)[C@H](C)O2)[C@H](C)[C@@H](O[C@@H]2O[C@H](C)C[C@H](N(C)C)[C@H]2O)[C@](C)(O)C[C@@H](C)CN(C)[C@H](C)[C@@H](O)[C@]1(C)O` [AZITHROMYCIN] gave an MIC (Streptococcus pneumoniae [1]) of 0.25 µg/mL (≈ 0.334 µM), an MIC (Streptococcus pneumoniae [2]) of 16 µg/mL (≈ 21.4 µM) and an MIC (Streptococcus pneumoniae [21]) of 64 µg/mL (≈ 85.4 µM). The MIC (Streptococcus pyogenes [22]) was 128 µg/mL (≈ 171 µM), the MIC (Streptococcus pyogenes [23]) was 0.25 µg/mL (≈ 0.334 µM) and the MIC (Staphylococcus aureus [24]) was 2 µg/mL (≈ 2.67 µM). The MIC (Staphylococcus aureus [25]) was > 256 µg/mL, the MIC (Staphylococcus aureus [26]) was > 256 µg/mL and the MIC (Staphylococcus aureus [27]) was > 256 µg/mL. For the same compound, the MIC [28] was > 256 µg/mL.
